Data on 5 compounds can be found in publication PMC7293934 (Neuropharmacology, 2020).

Where “and” joins values, the source holds several entries; their conditions need not be identical. Equal values may be shown once. Entries after “also recorded” stand apart in the source; their conditions may differ. Read-outs that look alike come from different tables or passages of the source. Where only a bound is given, the exact number is not on record here.

For one data set, the system named is hippocampal interneurons. To be noted: ref Perszyk et al., 2016; cited from earlier work.
In data set [1] the target is T1, GluN1/2D (Rattus norvegicus, UniProt P35439+Q62645). In kind it is cell-based. Conditions: for Increase in glutamate potency / Increase in glycine potency: 10 μM modulator; for Increase in glutamate potency: 50 μM glycine; for Increase in glycine potency: 100 μM glutamate; for Increase in potencies of co-agonists glutamate and glycine: summary statement.
Data set [2] concerns hippocampal CA1 pyramidal neurons. Conditions: ref Perszyk et al., 2016; cited from earlier work.
The subject of another data set is recombinant GluN1/2A/2C. To be noted: ref Bhattacharya et al., 2018; cited from earlier work.
Data set [3] deals with NMDA receptor-mediated responses of STN neurons. Conditions: ref Swanger et al., 2015; cited from earlier work.
Data set [4] concerns native NMDA receptors expressed by hippocampal CA1 pyramidal neurons. The class given is cell-based, mouse. In short, it runs like this:
(§1)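 Transverse 300 μm ventral hippocampal slices were cut from P12–18 C57BL/6J mice. Recording was at 32°C in aCSF with 0.2 mM Mg2+, 20 μM DNQX and 10 μM gabazine, using a Cs-based internal. Visually identified CA1 stratum radiatum/lacunosum moleculare interneurons or CA1 pyramidal neurons were held at +40 mV, with Schaffer collateral stimulation every 30–60 s. Sequence was baseline 5–10 min, 10 μM test compound 10–15 min, then 400 μM DL-APV.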

Data set [5] has as its system native NMDA receptors expressed by hippocampal interneurons. The class given is cell-based, mouse. In short, it runs like this: as §1
Data set [6] deals with native NMDA receptors expressed by STN neurons. The class given is cell-based, mouse. A digest of the protocol: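 Sagittal 300 μm slices containing STN were cut from P12–18 C57BL/6J mice of either sex. Recording was at 32°C in aCSF with 0.2 mM Mg2+, 20 μM DNQX and 10 μM gabazine, using a Cs-based internal with QX-314, at −40 mV. Internal capsule stimulation was given every 30–60 s during 5–10 min baseline, then 10–15 min vehicle (0.01% DMSO) or 10 μM test compound, then 400 μM DL-APV. Charge transfer was taken as EPSC area.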

For data set [7] the test system is unchanged. In kind it is cell-based, mouse. To be noted: APV 400 μM superfusion.
Data set [8] has as its target T2, GluN1/2C (Rattus norvegicus, UniProt P35439+Q00961). The class given is cell-based.
Data set [9] concerns the target GluN1/2AC1/2BC2 (triheteromeric GluN1/2A/2B) (Rattus norvegicus, UniProt P35439+Q00959+Q00960). In kind it is cell-based.
The target of data set [10] is T2, GluN1/2C. The data set is described as follows: Fast-application whole-cell patch-clamp electrophysiology, HEK293 cells. In kind it is cell-based. To be noted: 10 μM PTC-174 continuous; 3–5 ms 1 mM glutamate; 10 μM glycine. In short, it runs like this:
(§2)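 HEK293 cells on poly-D-lysine coverslips in DMEM with 10% dialyzed FBS were calcium-phosphate transfected with GFP, GluN1 and GluN2 cDNAs (1:1:1), with 200 μM D,L-APV and 200 μM 7-chlorokynurenic acid in the medium. About 24 h later, whole-cell recordings were made at 20°C and −60 mV on lifted cells using piezo-driven theta-glass exchange. Cells were accepted at <1000 pA and <10 MΩ series resistance.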

Another data set addresses GluN1/2CC1/2CC2-NK (Rattus norvegicus, UniProt P35439+Q00961, N612K). In kind it is cell-based. Conditions: for EC50: EC50, 100 μM glutamate + 50 μM glycine; for nH: Hill slope.
Data set [11] addresses T1, GluN1/2D. The data set is described as follows: Fast-application whole-cell patch-clamp electrophysiology, HEK293 cells. The class given is cell-based. Conditions: 10 μM glycine. A digest of the protocol:
as §2
In general terms: Patch clamp records ionic current or voltage across a cell membrane.

In data set [12] the target is GluN1/2BC1/2DC2 (triheteromeric GluN1/2B/2D) (Rattus norvegicus, UniProt P35439+Q00960+Q62645). In kind it is cell-based. To be noted: Hill slope of PTC-174 concentration-response.
Data set [13] in a line: CNS exposure after systemic administration. The class given is in vivo. Conditions: no data shown.
In data set [14] the target is GluN1/2AC1/2CC2-NK (triheteromeric GluN1/2A/2C) (Rattus norvegicus, UniProt P35439+Q00959+Q00961, N612K). In kind it is cell-based. To be noted: Hill slope; in the presence of 1 mM Mg2+.
Another data set deals with AMPA (GluA1–4) receptors. The experiment in a line: Two-electrode voltage-clamp electrophysiology, selectivity over AMPA receptors. The class given is cell-based. To be noted: 10 μM PTC-174; activated by 30 μM kainate. A digest of the protocol: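 GluA1–4 AMPA receptors were expressed from cRNA in Xenopus oocytes. Two-electrode voltage clamp was at −40 mV and 21–23°C in Ba2+-containing solution, pH 7.4. Currents were evoked by 30 μM kainate with and without 10 μM test compound (DMSO <0.1%). Responses were normalized to control without test compound, from 5–8 oocytes.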
In general terms: In two-electrode clamp one electrode senses voltage and the other passes current.

The next data set deals with GluN1/2B (Rattus norvegicus, UniProt P35439+Q00960). In kind it is cell-based. A digest of the protocol: (§3)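 Rat GluN1 with GluN2A or GluN2B was expressed from cRNA in Xenopus oocytes. Oocytes were used 2–4 days later and preinjected with 50 mM BAPTA 10–30 min before recording. Two-electrode voltage clamp was at −40 mV and 21–23°C in Ba2+-containing solution, pH 7.4. […] Responses as % of agonist alone were Hill-fitted for EC50, nH and maximal modulation. At least 4 oocytes from ≥2 frogs were used.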

Data set [15] addresses GluN1/2A (Rattus norvegicus, UniProt P35439+Q00959). The class given is cell-based. A digest of the protocol:
as §3

Data set [16] concerns kainate (GluK1–2) receptors. In kind it is cell-based. To be noted: 10 μM PTC-174; activated by 100 μM glutamate; concanavalin A pre-incubation. In short, it runs like this: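 Oocytes expressing GluK1 or GluK2 were incubated 10 min in 1 mg/ml concanavalin A in recording solution. They were then clamped at −40 mV at 21–23°C in Ba2+-containing solution, pH 7.4. […] Responses were normalized to control without test compound, from 5–8 oocytes.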

For data set [17], the system named is GluN1/2A. To be noted: read-out: glycine EC50; in the absence of PTC-174; ref Yi et al. 2016; cited from earlier work.
Setting [18] is: 10 μM PTC-174, 10 μM glutamate + 1 μM glycine.
[19] abbreviates: 100 μM glutamate + 50 μM glycine.
The mark [20] stands for this setting: Hill slope of PTC-174 concentration-response.
Setting [21] is: relative to the response activated by glutamate + glycine + PTC-174.
The mark [22] stands for this setting: control (no modulator), continuous 50 μM glycine.

GluN1/2AC1/2BC2 (triheteromeric GluN1/2A/2B), sequence (Q00959 23-1464, other chains not shown): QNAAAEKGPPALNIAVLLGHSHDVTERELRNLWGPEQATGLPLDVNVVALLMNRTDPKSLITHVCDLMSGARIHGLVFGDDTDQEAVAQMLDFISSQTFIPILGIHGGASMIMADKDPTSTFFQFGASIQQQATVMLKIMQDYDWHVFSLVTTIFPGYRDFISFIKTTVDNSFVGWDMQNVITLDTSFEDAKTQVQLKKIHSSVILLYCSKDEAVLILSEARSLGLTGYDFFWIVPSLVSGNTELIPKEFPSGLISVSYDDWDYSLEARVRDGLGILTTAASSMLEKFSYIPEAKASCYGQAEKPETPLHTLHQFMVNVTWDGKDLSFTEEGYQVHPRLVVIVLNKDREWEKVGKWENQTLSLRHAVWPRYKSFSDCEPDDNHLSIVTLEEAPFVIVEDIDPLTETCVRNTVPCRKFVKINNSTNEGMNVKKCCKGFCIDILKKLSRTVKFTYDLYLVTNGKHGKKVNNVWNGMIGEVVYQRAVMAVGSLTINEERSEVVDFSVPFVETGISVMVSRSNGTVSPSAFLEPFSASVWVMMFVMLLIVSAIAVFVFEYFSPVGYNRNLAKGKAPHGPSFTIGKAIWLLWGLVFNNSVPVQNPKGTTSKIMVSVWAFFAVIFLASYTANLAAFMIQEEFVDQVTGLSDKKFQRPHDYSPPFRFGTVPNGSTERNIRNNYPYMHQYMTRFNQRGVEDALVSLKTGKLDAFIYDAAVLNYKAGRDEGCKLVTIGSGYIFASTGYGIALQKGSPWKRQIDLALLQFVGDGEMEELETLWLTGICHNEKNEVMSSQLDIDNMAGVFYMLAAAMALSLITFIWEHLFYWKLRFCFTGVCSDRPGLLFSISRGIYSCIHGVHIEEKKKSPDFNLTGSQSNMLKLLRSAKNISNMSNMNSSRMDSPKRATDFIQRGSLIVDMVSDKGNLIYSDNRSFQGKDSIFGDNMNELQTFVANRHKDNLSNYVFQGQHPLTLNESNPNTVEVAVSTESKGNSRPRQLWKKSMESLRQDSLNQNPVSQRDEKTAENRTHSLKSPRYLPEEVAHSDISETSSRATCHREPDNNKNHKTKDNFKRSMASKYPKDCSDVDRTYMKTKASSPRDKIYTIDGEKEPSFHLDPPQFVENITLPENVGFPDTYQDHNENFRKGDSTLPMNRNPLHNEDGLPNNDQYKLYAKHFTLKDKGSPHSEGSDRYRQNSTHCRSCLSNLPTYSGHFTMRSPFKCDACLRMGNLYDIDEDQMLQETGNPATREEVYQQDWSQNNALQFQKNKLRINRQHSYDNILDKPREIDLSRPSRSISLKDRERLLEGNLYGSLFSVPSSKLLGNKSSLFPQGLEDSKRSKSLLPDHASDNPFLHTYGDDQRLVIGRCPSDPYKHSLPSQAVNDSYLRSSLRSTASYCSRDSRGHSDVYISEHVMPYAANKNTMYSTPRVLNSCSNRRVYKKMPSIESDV
GluN1/2A (Rattus norvegicus, UniProt P35439+Q00959), sequence (Q00959 23-1464, other chains not shown): as above
GluN1/2CC1/2CC2-NK, sequence (Q00961 20-836 N612K, other chains not shown): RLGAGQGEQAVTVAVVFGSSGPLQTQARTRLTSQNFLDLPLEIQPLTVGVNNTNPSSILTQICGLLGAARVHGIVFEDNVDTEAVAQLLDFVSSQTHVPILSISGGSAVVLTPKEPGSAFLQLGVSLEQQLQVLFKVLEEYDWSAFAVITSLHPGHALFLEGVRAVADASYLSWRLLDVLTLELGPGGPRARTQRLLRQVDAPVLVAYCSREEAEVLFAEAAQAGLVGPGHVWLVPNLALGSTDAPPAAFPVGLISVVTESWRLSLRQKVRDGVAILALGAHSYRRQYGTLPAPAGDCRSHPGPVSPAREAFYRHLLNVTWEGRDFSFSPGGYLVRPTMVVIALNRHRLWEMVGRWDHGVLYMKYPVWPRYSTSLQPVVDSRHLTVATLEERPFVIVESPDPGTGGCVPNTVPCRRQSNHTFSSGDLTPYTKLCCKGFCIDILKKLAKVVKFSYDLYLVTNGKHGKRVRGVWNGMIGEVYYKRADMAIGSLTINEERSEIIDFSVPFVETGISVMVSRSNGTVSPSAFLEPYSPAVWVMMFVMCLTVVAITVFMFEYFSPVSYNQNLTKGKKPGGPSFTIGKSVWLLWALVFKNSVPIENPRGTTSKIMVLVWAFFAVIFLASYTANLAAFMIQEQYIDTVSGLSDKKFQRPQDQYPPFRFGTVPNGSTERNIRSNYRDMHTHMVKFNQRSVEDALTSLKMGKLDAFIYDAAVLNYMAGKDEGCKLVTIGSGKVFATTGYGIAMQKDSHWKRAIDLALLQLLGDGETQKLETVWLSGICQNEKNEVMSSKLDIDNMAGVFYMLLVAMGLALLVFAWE
T2 sequence (Q00961 20-1237, other chains not shown): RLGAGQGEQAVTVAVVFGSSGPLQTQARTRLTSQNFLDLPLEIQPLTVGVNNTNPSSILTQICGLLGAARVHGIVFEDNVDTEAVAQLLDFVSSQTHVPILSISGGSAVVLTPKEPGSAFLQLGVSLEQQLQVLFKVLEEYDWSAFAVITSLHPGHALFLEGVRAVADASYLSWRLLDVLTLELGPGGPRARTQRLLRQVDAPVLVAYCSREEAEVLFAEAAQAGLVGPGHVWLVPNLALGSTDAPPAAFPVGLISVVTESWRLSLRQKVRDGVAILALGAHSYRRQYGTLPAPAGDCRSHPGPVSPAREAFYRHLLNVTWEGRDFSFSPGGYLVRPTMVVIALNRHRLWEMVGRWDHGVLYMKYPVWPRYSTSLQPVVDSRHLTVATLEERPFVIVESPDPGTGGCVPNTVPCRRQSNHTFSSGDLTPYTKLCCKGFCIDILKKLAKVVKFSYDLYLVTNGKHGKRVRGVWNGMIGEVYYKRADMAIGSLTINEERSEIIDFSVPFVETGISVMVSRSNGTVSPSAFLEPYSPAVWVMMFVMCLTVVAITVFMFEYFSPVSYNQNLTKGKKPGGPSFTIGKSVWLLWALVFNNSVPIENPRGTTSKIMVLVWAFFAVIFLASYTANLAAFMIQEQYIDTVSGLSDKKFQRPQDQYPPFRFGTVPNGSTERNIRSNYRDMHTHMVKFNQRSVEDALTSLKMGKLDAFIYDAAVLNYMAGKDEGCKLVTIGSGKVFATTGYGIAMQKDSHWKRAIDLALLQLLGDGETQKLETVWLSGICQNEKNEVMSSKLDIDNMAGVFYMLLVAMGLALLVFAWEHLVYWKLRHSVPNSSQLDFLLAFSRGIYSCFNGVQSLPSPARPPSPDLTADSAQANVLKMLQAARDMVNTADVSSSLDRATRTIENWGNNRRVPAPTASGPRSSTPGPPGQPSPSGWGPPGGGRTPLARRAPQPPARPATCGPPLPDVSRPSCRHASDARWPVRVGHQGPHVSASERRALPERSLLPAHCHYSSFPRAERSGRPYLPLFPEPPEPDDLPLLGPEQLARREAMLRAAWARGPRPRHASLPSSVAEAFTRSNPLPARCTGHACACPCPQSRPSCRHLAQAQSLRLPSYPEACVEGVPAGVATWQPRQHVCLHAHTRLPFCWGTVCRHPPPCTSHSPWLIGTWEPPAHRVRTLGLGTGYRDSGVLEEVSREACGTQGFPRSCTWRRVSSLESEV

On to `COc1ccc(OCC2c3cc(OC)c(OC)cc3CCN2C(=O)c2cccc(Cl)c2)cc1` (single isomer, unassigned; (+)) [(+)-CIQ, (3-Chlorophenyl){6,7-dimethoxy-1-[(4-methoxyphenoxy)methyl]-3,4-dihydro-2(1H)-isoquinolinyl}methanone], for which the “Effect on EPSC decay time” value in the data set with hippocampal interneurons was “did not affect the EPSC decay time”. Moreover, at GluN1/2D [1], the “Increase in glutamate potency” value is given as “no effect on glutamate potency”; the “Increase in glycine potency” value was “no significant effect on glycine potency”; the “Increase in potencies of co-agonists glutamate and glycine” value was “no effect on agonist potencies”. Moreover, the “Effect on NMDA receptor-mediated EPSCs” value in data set [2] is reported as “no effect on NMDA receptor-mediated EPSCs”. In addition, the “Efficacy relative to GluN1/2C” value in the data set with recombinant GluN1/2A/2C is on record as “nearly as efficacious at recombinant GluN1/2A/2C as at GluN1/2C”. Further, in [3], the “Effect on NMDA receptor-mediated responses of STN neurons” value is “potentiate”.

As to `NC(CCCP(=O)(O)O)C(=O)O` (stereo not drawn) [APV, 2-Amino-5-phosphonovalerate, reference compound], the “Effect on NMDA receptor-mediated EPSCs” value in data set [4] (APV 400 μM superfusion), in data set [5] (APV 400 μM superfusion) and in [6] (APV 400 μM superfusion) was “completely blocked the NMDA receptor-mediated EPSCs” in each case. In [7], the “Effect on NMDA-evoked current” value is reported as “eliminated; also recorded: completely blocked the response to NMDA”.

On to `CC(C)(C)c1ccc(-c2nc3n(c(=O)c2C#N)CCCS3)cn1` [PTC-174, 8-(6-(tert-butyl)pyridin-3-yl)-6-oxo-3,4-dihydro-2H,6H-pyrimido[2,1-b][1,3]thiazine-7-carbonitrile], for which the “Potentiation of responses at low glycine” value on GluN1/2C [8] (setting [18]) is listed as ~ 10 fold; on GluN1/2D [1] (setting [18]) it was ~ 10 fold; on GluN1/2B (setting [18]), 1.8 fold; on GluN1/2A [15] (setting [18]) it was 1.6 fold. Also, the “Increase in glycine potency” value at GluN1/2C [8] (10 μM modulator, 100 μM glutamate) amounted to 4.7 fold; on GluN1/2D [1], 4.8 fold. The “Maximal modulation (% control)” value on GluN1/2C [8] (setting [19]) is given as 1095 ± 29 % control; on GluN1/2D [1] (setting [19]), 1265 ± 67 % control; on GluN1/2B (setting [19]) it was 180 ± 4 % control; at GluN1/2A [15] (100 μM glutamate + 50 μM glycine, control = response without PTC-174, inhibition), 39 ± 4 % control. Besides, the nH is listed as 1.2 on GluN1/2C [8] (setting [20]); −1.0 in data set [9] (setting [20]); 1.2 on GluN1/2CC1/2CC2-NK (in the presence of 1 mM Mg2+); 1.4 at GluN1/2CC1/2CC2-NK (without Mg2+); 1.0 in data set [12]; 1.2 on GluN1/2D [1] (setting [20]). The nH in data set [14] is 1.2; at GluN1/2B (setting [20]) it was 1.3; on GluN1/2A [15] (setting [20]), −1.1. In addition, the “Maximal potentiation of current responses” value was over 10 fold at GluN1/2C [8] (maximal glutamate plus glycine); > 10 fold and 13 fold on GluN1/2D [1] (maximal glutamate plus glycine); 1.8 fold at GluN1/2B (maximal glutamate plus glycine). For the same compound, on GluN1/2C [8] (setting [21]), the “Current response to glutamate only + PTC-174” value was 1.5% ± 0.1. In addition, at GluN1/2C [8] (setting [21]), the “Current response to glycine only + PTC-174” value is 4.0% ± 0.9. In addition, the “Increase in potencies of co-agonists glutamate and glycine” value on GluN1/2C [8] (summary statement) and on GluN1/2D [1] was 2- to 5 fold each time. Also, the results for the 50% effective concentration (EC50) (in [9]; at GluN1/2CC1/2CC2-NK (in the presence of 1 mM Mg2+); on GluN1/2CC1/2CC2-NK (without Mg2+)) were 19.7 ± 1.5 µM, 4.5 ± 0.2 µM and 5 ± 0.5 µM, respectively. Further, the “Effect on current responses (in words)” value in data set [9] (maximal glutamate plus glycine) is “partial inhibition; also recorded: partial antagonist”; on GluN1/2A [15] (maximal glutamate plus glycine), “concentration-dependent partial inhibition; also recorded: partial antagonist”. For the same compound, the τfast in [4] (10 μM PTC-174, +40 mV, baseline 56.0 ± 3.3) was determined as 64.3 ± 9.3 ms; in data set [5] (10 μM PTC-174, +40 mV, baseline 113.7 ± 27.2), 147.3 ± 46.5 ms; in [6] (10 μM PTC-174, −40 mV, baseline 49.6 ± 5.5) it was 69.3 ± 10.1 ms. For the same compound, the “τw (weighted EPSC decay time constant)” value in data set [4] (10 μM PTC-174, +40 mV, baseline 150.1 ± 10.0) is 187.3 ± 20.0 ms; in [5] (10 μM PTC-174, +40 mV, baseline 191.6 ± 6.6), 292.0 ± 41.8 ms; in data set [6] (10 μM PTC-174, −40 mV, baseline 111.0 ± 7.1), 166.7 ± 21.3 ms and 166.7 ± 2.1 ms. In addition, the τslow in [4] (10 μM PTC-174, +40 mV, baseline 382.5 ± 38.8) was determined as 416.1 ± 36.9 ms; in data set [5] (10 μM PTC-174, +40 mV, baseline 321.4 ± 36.0), 522.4 ± 154.9 ms; in data set [6] (10 μM PTC-174, −40 mV, baseline 226.2 ± 21.8), 397.7 ± 131.5 ms. Moreover, the “Enhancement of peak responses” value at GluN1/2C [10] was 3.7 fold; on GluN1/2D [11] (10 μM PTC-174 continuous, 3–5 ms 1 mM glutamate) it was 5.3 fold. Moreover, the “Potentiation of response to 2 second glutamate application” value on GluN1/2D [11] (10 μM PTC-174 present before and during 1 mM glutamate exposure) is 6.3 fold. In data set [13], the CNS exposure entry was “readily achieves CNS exposure after systemic administration”. For the same compound, the “Increase in glutamate potency” value at GluN1/2D [1] is on record as 2.5 fold. Also, in data set [5] (10 μM PTC-174, +40 mV, baseline 132.6 ± 20.1), the Peak amplitude was 157 ± 23 pA and 156.6 ± 23.3 pA. The Charge transfer in [6] (10 μM PTC-174, −40 mV, baseline 12.9 ± 1.4) is listed as 15.9 ± 2.4 pA·S. The “Effect on current responses” value (in the data set with AMPA (GluA1–4) receptors; in [16]) was “did not affect current responses” each time.

For the compound `N[C@@H](CCC(=O)O)C(=O)O` [glutamate, reference compound], the “nH (glutamate)” value on GluN1/2C [8] (setting [22]) is 1.3; on GluN1/2D [1] (setting [22]), 1.7 and 1.5.

Take `NCC(=O)O` [glycine]: in the data set on GluN1/2A [17], the EC50 is 1.1 µM.

The EC50 is the concentration giving half of the maximal effect.
